Screens: PubChem, The Scripps Research Institute Molecular Screening Center
A selection: hits, their analogues and other compounds. The true share with any hit is near 4.6%.
CHO parental Ca: counter-screen for OX1R antagonists: effect in parental CHO cells. AID 463079. inhibition, % at 5.6 µM. 330,000 tested, 0.63% active. parental CHO-K1, ATP-induced calcium, Fluo-8 fluorescence;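 active = inhibition above that plate's mean sample inhibition plus 3 SD, cut at about 26% in these data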;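 also: 0% = ATP-challenged DMSO wells and 100% = DMSO wells without ATP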
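Assay system: untransfected parental CHO cell line. Also added: ATP agonist challenge. Dosing: one dose, 5.6 µM nominal. Measured by: Fluo-8 fluorescence. Read-out: % inhibition. Benchmarks: ATP wells versus no-ATP DMSO wells. Repeats: no replicates.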
TAAR1 agonist: human TAAR1 agonism | Q96RJ0 | CHO RD-HGA16 TAAR1, Fluo-8 calcium fluorescence; vehicle wells 0%, saturating PEA agonist 100% | activation, % at 3 µM | 360,000 tested, 0.99% active | AID 624467;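 active = activation above the mean activation of all test compounds in the run plus 3 SD, cut at about 38% in these data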
Target sequence (Q96RJ0 whole entry, looked up): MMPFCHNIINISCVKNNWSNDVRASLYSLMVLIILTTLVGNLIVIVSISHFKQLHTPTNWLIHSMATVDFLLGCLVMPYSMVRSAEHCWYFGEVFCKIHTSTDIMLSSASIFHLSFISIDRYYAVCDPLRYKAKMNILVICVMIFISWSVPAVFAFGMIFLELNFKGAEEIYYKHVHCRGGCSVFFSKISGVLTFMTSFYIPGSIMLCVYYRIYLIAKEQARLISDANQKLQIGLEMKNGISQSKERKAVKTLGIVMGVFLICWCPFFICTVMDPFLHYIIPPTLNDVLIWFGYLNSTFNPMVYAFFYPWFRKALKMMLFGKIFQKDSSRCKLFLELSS
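Test system: RD-HGA16 (CHO) cells co-expressing Gα16 and hTAAR1 | Doses: Single dose, 3 µM | Schedule: 17-24 h seeding, 75 min 37 °C dye, 30 min RT | Evaluation: % activation from peak over basal fluorescence ratio, DMSO-to-PEA scaled | Technique: Kinetic Fluo-8 calcium fluorescence | Benchmarks: Low control DMSO, high control PEA (EC100)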
OX1R antag-1: blocks the human orexin 1 receptor; inhibition, % at 5 µM; CHO/OX1R cells, Fluo-8 calcium fluorescence, orexin A; 330,000 tested, 0.43% active; O43613;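 active = inhibition above its plate's threshold, mean inhibition of all tested compounds on the plate plus 3 SD, cut at about 37% in these data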;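 also: 0% = orexin A challenge wells and 100% = SB-334867-A antagonist wells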
GPR7 antagonist: human neuropeptides B/W receptor 1 antagonism. GPR7-expressing cells, fluorescence antagonist assay. inhibition, % at 4.4 µM. 290,000 tested, 1.1% active; in the data active = inhibition above about 16%, passing the limit was not always enough;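 also: cells stimulated with the agonist NPW; 0% = agonist with vehicle and 100% = vehicle without agonist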
Target sequence (P48145 whole entry, looked up): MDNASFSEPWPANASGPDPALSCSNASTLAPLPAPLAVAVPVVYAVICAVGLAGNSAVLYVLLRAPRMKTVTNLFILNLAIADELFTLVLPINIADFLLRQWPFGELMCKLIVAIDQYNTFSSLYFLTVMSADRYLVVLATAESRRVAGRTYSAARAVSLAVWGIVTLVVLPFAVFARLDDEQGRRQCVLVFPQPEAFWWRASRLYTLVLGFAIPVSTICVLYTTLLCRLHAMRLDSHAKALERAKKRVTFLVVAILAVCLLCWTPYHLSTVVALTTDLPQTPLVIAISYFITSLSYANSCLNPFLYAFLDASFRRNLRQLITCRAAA
OX1R antag-2: blocks the human orexin 1 receptor; inhibition, % at 6.6 µM; AID 485270; OX1R-expressing cells, FRET antagonist read-out; 330,000 tested, 1.8% active; in the data active = inhibition mostly above about 38%, no sharp cut-off; inactive = mostly below about 40%;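 also: 0% = agonist challenge alone and 100% = reference antagonist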
TAAR1 antagonist: human TAAR1 antagonism. Q96RJ0. CHO RD-HGA16 TAAR1, Fluo-8 calcium fluorescence, antagonist. inhibition, % at 3 µM. 360,000 tested, 1.5% active. AID 624466;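 active = inhibition above a per-plate cutoff, the mean inhibition of test compounds on that plate plus 3 SD, cut at about 49% in these data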;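 also: 0% = DMSO plus EC80 beta-PEA response and 100% = DMSO alone without agonist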
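System: RD-HGA16 CHO cells with stable hTAAR1 and Gα16 | Probe or stimulus: EC80 β-phenethylamine stimulus | Dosing: 3 µM, single point | Times: Dye loading 75 min at 37 °C, then 30 min room temperature | Measured by: Fluo-8 calcium-sensitive fluorescence | Read-out basis: % inhibition of agonist calcium response | Replicates: n of 1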
GPR7 antag conf: human GPR7 antagonism, confirmation assay; inhibition, % at 4.4 µM; AID 1952; shares compounds with GPR7 antagonist; 2,400 tested, 52% active; GPR7-expressing cells, calcium fluorescence antagonist mode; in the data active = inhibition above about 24%;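 also: stimulated with the GPR7 agonist NPW; 0% = agonist plus vehicle and 100% = vehicle alone without agonist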
MCHR1 antag: MCHR1 (human) antagonism in GPR7 counter-screen; shares compounds with GPR7 antagonist; MCHR1-expressing cells, fluorescence antagonist assay; inhibition, % at 4.4 µM; 2,400 tested, 62% active; in the data active = inhibition above about 22%;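 also: 0% = vehicle with agonist and 100% = vehicle without agonist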
Active calls of the source: *; · = no result given.

SMILES	CHO parental Ca	TAAR1 agonist	OX1R antag-1	GPR7 antagonist	OX1R antag-2	TAAR1 antagonist	GPR7 antag conf	MCHR1 antag
Clc1ccc(CN(Cc2ccc(Cl)cc2)c2nn[nH]n2)cc1	-5	-2	2	26*	31	0	25*	21
CCC(=O)c1ccc(OCC(=O)NCCC2=CCCCC2)c(OC)c1	-27	0	-29	24*	8	2	4	4
O=C(CCC(=O)N1CCCCCC1)Nc1ccc([N+](=O)[O-])cc1	-5	4	-1	34*	20	-15	3	8
CC(C)Cc1ccc(C(C)C(=O)Nc2ccccc2O)cc1 (stereo not drawn)	82*	77*	101*	69*	29	92*	89*	94*
O=C(CSc1nnnn1C1CC1)Nc1ccc(S(=O)(=O)N2CCOCC2)cc1	-16	1	-7	·	5	-8	·	·
COc1ncnc2sc(-c3ccccc3)cc12	0	-1	-21	-6	0	-10	·	·
CCCCCCCNC(=O)C1(CC2CC(c3ccc(Cl)cc3)=NO2)CCN(C(=O)OC(C)(C)C)CC1 (stereo not drawn)	-19	-2	-36	-13	8	3	·	·
Cn1ccnc1C1CCCCN1Cc1nc(-c2ccc(Cl)cc2)no1 (stereo not drawn)	-1	1	-31	26*	21	-9	34*	22*
CCCCCCCN1C(Nc2ccccc2)=NC[C@@H]1Cc1ccccc1	-22	31	-28	50*	13	9	48*	48*
COCCn1c(=N)c(C(=O)NCCc2ccc(OC)cc2)cc2c(=O)n3cccc(C)c3nc21	-19	3	-36	-5	30	-4	·	·
N#Cc1ccccc1OCC(=O)N1CCN(C(=O)c2ccco2)CC1	-12	1	-12	3	-5	-10	·	·
Cc1cc(Cl)c(S(=O)(=O)N2CCN(c3ccccn3)CC2)cc1OCC(=O)NC1CCCCC1	6	12	-22	15	2	40	·	·
O=[N+]([O-])C1=CC=C2C(=NC3(CCCCC3)N2O)C1=NC1CCCCC1	2	1	-9	-8	-2	-36	·	·
Fc1ccc(C2CCNCC2COc2ccc3c(c2)OCO3)cc1 (stereo not drawn)	2	13	4	28*	-5	-7	36*	28*
O=C(CSc1ccc2c(c1)OCCO2)N1CCN(c2ccccc2O)CC1	·	8	·	·	·	10	·	·
CCC[C@@H](CN[C@@H](CNC)[C@H](C)CC)NCC1CCC(C(C)(C)C)CC1 (stereo partly drawn)	-8	19	-27	47*	23	8	51*	64*
CCN1C(=O)C2(C(C(=O)c3cc4ccccc4o3)=C(O)C(=O)N2CCCN2CCOCC2)c2ccccc21 (stereo not drawn)	-7	16	-4	-3	-12	-7	·	·
COc1cccc(CNC(=O)C2CCN(S(=O)(=O)c3ccc4c(c3)OCCO4)CC2)c1	-11	1	-5	-19	1	1	·	·
Clc1ccc(CN2CCc3c([nH]c4ccccc34)C2)cc1Cl	15	34	-6	53*	5	-12	73*	33*
O=C(NC1CCCCC1)C(c1cccs1)N(Cc1cccs1)C(=O)c1ccco1 (stereo not drawn)	-19	5	-4	25*	39	16	22	27*
Fc1ccc(CSc2nc3ncc(Br)cc3[nH]2)cc1	-8	10	-6	-9	14	0	·	·
O=C1CCCC(O)=C1N=Nc1c(Cl)cc(C(F)(F)F)cc1Cl	-3	11	-15	-19	5	-15	·	·
CC(CC(=O)N1CCN(c2cccc(Cl)c2)CC1)S(=O)(=O)c1ccc2c(c1)NC(=O)CO2 (stereo not drawn)	78*	17	57*	28*	60*	79*	37*	77*
COC(=O)C1=C(C)N(C)C(C)=C(C(=O)OC)C1c1ccccn1	0	8	-24	-6	12	8	·	·
O=C(Nc1ccc(Cl)c(Cl)c1)c1ccccc1	-7	27	8	·	33	22	·	·
SMILES	CHO parental Ca	TAAR1 agonist	OX1R antag-1	GPR7 antagonist	OX1R antag-2	TAAR1 antagonist	GPR7 antag conf	MCHR1 antag
c1ccc(Nc2nnc(-c3cccnc3)s2)cc1	11	1	-20	41*	3	1	-1	14
CCOc1ncccc1C(=O)N1CCN(c2cccc(C)c2C)CC1	·	18	·	28*	·	-2	20	34*
CC(C)C(NS(=O)(=O)c1cccc2nsnc12)C(=O)Nc1nccs1 (stereo not drawn)	-11	-1	-11	4	37	5	·	·
CCOc1ccc(CCNC(=O)CCNC(=O)c2ccco2)cc1OCC	-22	3	-28	13	31	-10	·	·
COc1ccc(CCN(C)C(=S)Nc2ccc(SC(F)F)cc2)cc1OC	-2	5	-4	39*	17	13	12	11
Cc1cc(NC(=O)c2ccc(Br)c([N+](=O)[O-])c2)no1	16	9	6	22*	56	-2	0	4
COc1cc(NC2=Nc3cccc4cccc2c34)cc(OC)c1OC	-21	-2	-32	-7	36	-8	·	·
O=C(CSc1nnc(COc2ccc(Br)cc2)o1)N1CCOCC1	-19	10	-7	-10	25	9	·	·
O=C(COc1c(F)c(F)c(C(F)(F)F)c(F)c1F)Nc1ccc(N2CCOCC2)c(Cl)c1	17	22	0	8	-1	12	·	·
CN(C)c1cccc(C(=O)NCc2ccc3c(c2)OCO3)c1	-21	-1	-11	36*	6	4	2	16
O=C1COc2ccc(C(=O)COC(=O)CNS(=O)(=O)c3cccc(F)c3)cc2N1	-4	3	-12	·	2	12	·	·
O=C(C1COc2ccccc2O1)N1CCc2ccccc2C1 (stereo not drawn)	-18	9	-17	21*	8	7	5	35*
Cc1csc(=O)n1CCC(=O)OCc1nnc(-c2ccccc2)o1	-15	2	-17	·	5	-9	·	·
O=c1c2c(nc3cc(-c4ccc(F)cc4)[nH]n13)CCC2	12	1	16	30*	4	-6	-13	8
CC(C)(C)c1cc(=O)n(-c2ccccc2)[nH]1	6	16	28	10	10	7	·	·
COC[C@@H]1CCCN1c1ccc2c(c1)O[C@@H](COCc1ccccc1)CN([C@@H](C)c1ccccc1)S2(=O)=O	·	0	·	·	·	-25	·	·
O=c1[nH]c2cc3c(cc2cc1CN(CCc1ccccc1)Cc1nnnn1CC1CCCO1)OCO3 (stereo not drawn)	-15	7	-12	-13	9	7	·	·
